Measurements gathered from unrelated publications.
Protocols differ between the studies behind these lines. Values after ≈ are worked out from the molar mass of the structure shown.

| SMILES | assay | system | setting | measurement | result |
| --- | --- | --- | --- | --- | --- |
| CCn1cc(C2CC2)c2c(Cc3ccc(C(F)(F)F)nc3)n(C)nc2c1=O | nephelometry | aqueous buffer | 30 min, pH 6.5 | kinetic solubility | 130 to 260 µM (≈ 48.9 to 97.9 µg/mL) |
| CCNCc1cnn(-c2ccc(-n3ccc(Cl)c(Cl)c3=O)cc2)c1C(F)(F)F | – | PBS | 24 h, pH 7.4 | kinetic solubility | 144 µM (≈ 62.1 µg/mL) |
| CC[C@@](N)(c1cnc(C(F)(F)F)c(Cl)c1)c1c2ncn(C3CC3)c(=O)c2nn1C | nephelometry | aqueous buffer | 30 min, pH 6.5 | kinetic solubility | 80 to 160 µM (≈ 34.1 to 68.3 µg/mL) |
| CN(C)C(=O)CN1CCN(c2cnc3c(cc(C(=O)NCc4ccc(Cl)cc4)c(=O)n3CC(=O)N3CC(C)(F)C3)n2)C1=O | – | aqueous buffer | 24 h, pH 7.4, 37 °C | thermodynamic solubility | < 1.56 µM |
| N#C/C(=C\c1c[nH]nc1-c1cccc(Br)c1)C(=O)O | – | PBS | 24 h, pH 7.4 | kinetic solubility | 0.1 µM (≈ 0.0318 µg/mL) |
| Cn1cncc1[C@@](N)(c1ccc(Cl)cc1)c1ccc2c(c1)c(-c1cccc(Cl)c1)cc(=O)n2C | – | FeSSIF | pH 5, 37 °C | solubility | 448 µg/mL (≈ 915 µM) |
| Cn1nc2c(=O)n(C3CC3)ccc2c1[C@](C)(O)c1cnc(C(F)(F)F)c(Cl)c1 | nephelometry | aqueous buffer | 30 min, pH 6.5 | kinetic solubility | 80 to 160 µM (≈ 33 to 66 µg/mL) |
| CCNC(=O)c1cnn(-c2ccc(-n3ccc(Cl)c(Cl)c3=O)cc2)c1C(F)(F)F | – | PBS | 24 h, pH 7.4 | kinetic solubility | 0.2 µM (≈ 0.089 µg/mL) |
| O=C(O)c1cn(-c2ccc(-c3ccc(C(=O)N4CCNCC4)cc3)cc2)cc(O)c1=O | – | aqueous buffer | pH 7.4 | kinetic solubility | 290 µM (≈ 122 µg/mL) |
| CCn1cc(C2CC2)c2c(Cc3ccc(C(F)(F)F)c(F)c3)n(C)nc2c1=O | nephelometry | aqueous buffer | 30 min, pH 6.5 | kinetic solubility | 16 to 32 µM (≈ 6.29 to 12.6 µg/mL) |
| CC1(F)CN(C(=O)Cn2c(=O)c(C(=O)NCc3ccc(Cl)cc3)cc3nc(N4CCN(CC(=O)O)C4=O)cnc32)C1 | – | aqueous buffer | 24 h, pH 7.4, 37 °C | thermodynamic solubility | 5660 µM |
| C[C@H]1COC2=C1C(=O)C(=O)c1c2ccc2c1CCCC2(C)C | – | PBS | 24 h, pH 7.4, 25 °C | thermodynamic solubility | 18.3 µg/mL |
| CCn1cc(C2CC2)c2c(Cc3cnc(C(F)(F)F)c(Cl)c3)n(C)nc2c1=O | nephelometry | aqueous buffer | 30 min, pH 6.5 | kinetic solubility | 50 to 100 µM (≈ 20.5 to 41.1 µg/mL) |
| CC1(F)CN(C(=O)Cn2c(=O)c(C(=O)NCc3ccc(Cl)cc3)cc3nccnc32)C1 | – | aqueous buffer | 24 h, pH 7.4, 37 °C | thermodynamic solubility | 52.6 µM |
| Cc1cc(C#N)cc(C)c1Oc1nc(Nc2ccc(C#N)cc2)nc(N)c1Br | – | FaSSIF | 24 h, pH 6.5 | thermodynamic solubility | 0.52 µg/mL |
